The source made the active and inactive calls. The rule behind the calls is not given here.
Assays:
Bcl-2-like protein 1 = Bcl-2-like protein 1 (Homo sapiens, UniProt Q07817); assay: Displacement of FITC-conjugated BH3-Bak peptide from human recombinant Bcl-XL expressed in Escherichia coli BL21 (DE3) by fluorescence polarization assay
Procedure, shortened: (§1)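 Fluorescence polarization competition: N1L or Bcl-XL incubated with 10 nM BH3-Bak peptide and titrated ligand. Bcl-XL run on the same plate as N1L. N1L tested at several concentrations, none below 500 nM. Normalized polarization vs log ligand fit to a variable-slope dose-response curve for competitive IC50.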

[1] = molecular target: Apoptosis regulator Bcl-2 (Homo sapiens, UniProt P10415); assay: Displacement of FITC-conjugated BH3-Bim peptide from human recombinant Bcl-2 expressed in Escherichia coli BL21 (DE3) by fluorescence polarization assay
Sequence of Apoptosis regulator Bcl-2 (P10415 whole entry, the tested form may be a part): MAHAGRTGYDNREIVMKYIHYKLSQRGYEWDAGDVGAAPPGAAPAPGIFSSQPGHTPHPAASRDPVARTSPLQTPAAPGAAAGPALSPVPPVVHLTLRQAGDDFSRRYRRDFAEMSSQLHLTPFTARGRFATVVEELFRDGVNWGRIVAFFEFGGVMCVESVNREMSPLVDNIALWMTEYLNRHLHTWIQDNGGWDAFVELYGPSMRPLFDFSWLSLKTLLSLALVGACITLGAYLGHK
Procedure, shortened: (§2)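 Fluorescence polarization competition with 10 nM BH3-Bim peptide against F1L or Bcl-2, run alongside N1L, with titrated ligand and a variable-slope dose-response fit for IC50. F1L construct: residues 35–190 from vaccinia WR as N-terminal GST fusion, expressed in E. coli BL21(DE3) (500 μM IPTG, 20 °C, 18 h), finished on Superdex 200 in 20 mM Tris pH 8.0, 100 mM NaCl.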

[2] = Displacement of FITC-conjugated BH3-Bim peptide from Vaccinia virus N-terminal GST-fused F1L expressed in Escherichia coli BL21 (DE3) by fluorescence polarization assay; design: species or system Orthopoxvirus vaccinia; procedure, shortened: as §2
N1L [3] = molecular target: T1, N1L (Vaccinia virus, UniProt Q49PX0); assay: Displacement of FITC-conjugated BH3-Bak peptide from Vaccinia virus recombinant N1L expressed in Escherichia coli BL21 (DE3) by fluorescence polarization assay; design: species or system Orthopoxvirus vaccinia; procedure, shortened: as §1
T1 sequence (Q49PX0 whole entry): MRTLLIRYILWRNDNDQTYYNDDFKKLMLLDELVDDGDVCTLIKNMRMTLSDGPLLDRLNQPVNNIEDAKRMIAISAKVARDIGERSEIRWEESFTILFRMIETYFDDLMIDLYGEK

N1L (Vaccinia virus) [4] = molecular target: N1L (Vaccinia virus) (UniProt Q49PX0); assay: Binding affinity to Vaccinia virus recombinant N1L expressed in Escherichia coli BL21 (DE3) assessed as protein melting temperature at 106 uM by differential scanning calorimetry; settings: Orthopoxvirus vaccinia
Procedure, shortened: (§3)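 DSC at 1 K/min scan rate under 3.0 atm. Samples in PBS with 1.0 mg/ml (71 μM) N1L, 2 or 5% DMSO, and compound at 71, 106 or 214 μM; DMSO-only reference. Melting temperature and enthalpy of unfolding (area under peak) taken from thermograms.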

N1L [5] = molecular target: T1, N1L; assay: Displacement of FITC-conjugated BH3-Bak peptide from 0.5 uM Vaccinia virus recombinant N1L expressed in Escherichia coli BL21 (DE3) by fluorescence polarization assay; design: species or system Orthopoxvirus vaccinia; procedure, shortened: as §1
N1L (Vaccinia virus) [6] = molecular target: N1L (Vaccinia virus) (UniProt Q49PX0); assay: Binding affinity to Vaccinia virus recombinant N1L expressed in Escherichia coli BL21 (DE3) assessed as effect on enthalpy of protein unfolding at 106 uM by differential scanning calorimetry; settings: Orthopoxvirus vaccinia; procedure, shortened: as §3
N1L [7] = molecular target: T1, N1L; assay: Displacement of FITC-conjugated BH3-Bak peptide from 1 uM Vaccinia virus recombinant N1L expressed in Escherichia coli BL21 (DE3) by fluorescence polarization assay; design: species or system Orthopoxvirus vaccinia; procedure, shortened: as §1
N1L (Vaccinia virus) [8] = molecular target: N1L (Vaccinia virus) (UniProt Q49PX0); assay: Binding affinity to Vaccinia virus recombinant N1L expressed in Escherichia coli BL21 (DE3) assessed as protein melting temperature at 71 uM by differential scanning calorimetry; settings: Orthopoxvirus vaccinia; procedure, shortened: as §3
N1L (Vaccinia virus) [9] = molecular target: N1L (Vaccinia virus) (UniProt Q49PX0); assay: Binding affinity to Vaccinia virus recombinant N1L expressed in Escherichia coli BL21 (DE3) assessed as effect on enthalpy of protein unfolding at 71 uM by differential scanning calorimetry; settings: Orthopoxvirus vaccinia; procedure, shortened: as §3
[10] = Therapeutic index, ratio of TC50 for african green monkey CV1 cells to EC50 for GFP-expressing Vaccinia virus WR infected in african green monkey CV1 cells; type: cell-based, CV-1; settings: read-out: TI
[11] = Therapeutic index, ratio of TC50 for human HT1080 cells to EC50 for GFP-expressing Vaccinia virus WR infected in human HT1080 cells; type: cell-based, HT-1080; settings: read-out: TI
[12] = Cytotoxicity against african green monkey CV1 cells at >100 uM after 2.5 day by ATP lite assay; type: cell-based; settings: chlorocebus aethiops, cv-1, 60 h
Vaccinia virus [13] = assay: Antiviral activity against GFP-expressing Vaccinia virus WR infected in human HT1080 cells after 2.5 days by fluorescence assay; type: functional, organism-based; settings: Orthopoxvirus vaccinia, HT-1080, 60 h
Vaccinia virus [14] = assay: Antiviral activity against GFP-expressing Vaccinia virus WR infected in african green monkey CV1 cells after 2.5 days by fluorescence assay; type: functional, organism-based; settings: Orthopoxvirus vaccinia, CV-1, 60 h
HT-1080 = assay: Cytotoxicity against human HT1080 cells at >100 uM after 2.5 day by ATP lite assay; type: cell-based; settings: ht-1080, 60 h
N1L (Vaccinia virus) [15] = molecular target: N1L (Vaccinia virus) (UniProt Q49PX0); assay: Binding affinity to Vaccinia virus recombinant N1L expressed in Escherichia coli BL21 (DE3) assessed as protein melting temperature at 214 uM by differential scanning calorimetry; settings: Orthopoxvirus vaccinia
Procedure, shortened: (§4)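 Differential scanning calorimetry of recombinant N1L at 1.0 mg/ml (71 μM) in PBS with 2 or 5% DMSO, plus 214 μM compound, against a DMSO-only reference. Scanned at 1 K/min under 3.0 atm. Melting temperature (Tm) is taken from the peak, and enthalpy of unfolding (ΔH) from the area under the DSC peak.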

N1L (Vaccinia virus) [16] = molecular target: N1L (Vaccinia virus) (UniProt Q49PX0); assay: Binding affinity to Vaccinia virus recombinant N1L expressed in Escherichia coli BL21 (DE3) assessed as effect on enthalpy of protein unfolding at 214 uM by differential scanning calorimetry; settings: Orthopoxvirus vaccinia; procedure, shortened: as §4
N1L (Vaccinia virus) [17] = molecular target: N1L (Vaccinia virus) (UniProt Q49PX0); assay: Destabilizing effect on Vaccinia virus recombinant N1L expressed in Escherichia coli BL21 (DE3) assessed as decrease in equilibrium constant of protein dimerization at 100 uM by analytical ultracentrifugation; settings: Orthopoxvirus vaccinia
Procedure, shortened: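 Sedimentation equilibrium AUC of N1L in PBS at 0.45, 0.15 and 0.05 mg/ml, with 2% DMSO and compound at 50–100 μM. Spun at 20,000 rpm, 20 °C, 24 h. Data fit to a monomer–dimer or monomer–dimer–tetramer equilibrium model to obtain the dimerization KD.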

Sequence of Bcl-2-like protein 1 (Q07817 whole entry): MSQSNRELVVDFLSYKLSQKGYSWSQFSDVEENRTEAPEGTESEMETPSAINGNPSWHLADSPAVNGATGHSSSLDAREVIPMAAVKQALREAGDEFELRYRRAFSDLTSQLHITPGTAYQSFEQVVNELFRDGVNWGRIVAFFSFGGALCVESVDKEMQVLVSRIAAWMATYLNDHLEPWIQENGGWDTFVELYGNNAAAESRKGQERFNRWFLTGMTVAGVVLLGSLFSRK

Oc1cc(Cc2ccccc2)c(Cc2ccccc2)cc1O
IC50 (Bcl-2-like protein 1): 8.5 µM
IC50 [1]: 4.7 µM
IC50 [2]: 0.6 µM
IC50 (N1L [3]): 0.9 µM
Tm (N1L (Vaccinia virus) [4]): 48.6 °C
IC50 (N1L [5]): 0.9 µM
Activity (N1L (Vaccinia virus) [6]): inactive
IC50 (N1L [7]): 1.8 µM

COc1cc(C(c2ccccc2)c2ccccc2)c2ccccc2c1O
Tm (N1L (Vaccinia virus) [8]): 57.5 °C
IC50 (N1L [3]): 1.8 µM
IC50 (N1L [5]): 1.8 µM
Activity (N1L (Vaccinia virus) [9]): inactive
IC50 (N1L [7]): 2 µM

Oc1ccc(/C=N/c2ccccc2/N=C/c2ccc(O)c(O)c2)cc1O
selectivity ratio [10]: 5.6
selectivity ratio [11]: 5.6
Activity [12]: Non-toxic
EC50 (Vaccinia virus [13]): 10.9 µM
IC50 (N1L [3]): 1.2 µM
Tm (N1L (Vaccinia virus) [4]): 52.3 °C
IC50 (N1L [5]): 1.2 µM
EC50 (Vaccinia virus [14]): 13.2 µM
Activity (N1L (Vaccinia virus) [6]): inactive
Activity (HT-1080): Non-toxic
IC50 (N1L [7]): 1.3 µM

Oc1ccc(/C=C/c2cc(O)cc(O)c2)cc1 [RESVERATROL]
IC50 (Bcl-2-like protein 1): 190 µM
Tm (N1L (Vaccinia virus) [15]): 54.2 °C
Activity (N1L (Vaccinia virus) [16]): inactive
IC50 (N1L [3]): 21.9 µM
IC50 (N1L [7]): 21.9 µM

COc1ccc(CCc2cc(OC)c(O)c(OC)c2)cc1
Tm (N1L (Vaccinia virus) [15]): 54.4 °C
Activity (N1L (Vaccinia virus) [16]): inactive
IC50 (N1L [3]): 5 µM
IC50 (N1L [5]): 5 µM
IC50 (N1L [7]): 7.5 µM

COc1cc(C(=N\c2ccccc2)/C(=N/c2ccccc2)c2cc(OC)c(OC)c(OC)c2)cc(OC)c1OC
IC50 (N1L [3]): 2.4 µM
IC50 (N1L [5]): 2.4 µM
IC50 (N1L [7]): 3.5 µM

COc1ccc2ccccc2c1-c1c(O)ccc2ccccc12
IC50 (N1L [3]): 1.5 µM
IC50 (N1L [5]): 1.5 µM
IC50 (N1L [7]): 3.6 µM

Oc1cc(C(c2ccccc2)c2ccccc2)c2ccccc2c1O
Activity (N1L (Vaccinia virus) [17]): Active
IC50 [2]: 1.4 µM
IC50 (N1L [3]): 0.6 µM
Tm (N1L (Vaccinia virus) [4]): 54.9 °C
IC50 (N1L [5]): 0.6 µM
Activity (N1L (Vaccinia virus) [6]): inactive
IC50 (N1L [7]): 1.9 µM

COc1cc(C(c2ccc(O)c(OC)c2)c2ccc(O)c(OC)c2)ccc1O
IC50 (N1L [3]): 8.8 µM
IC50 (N1L [5]): 8.8 µM
IC50 (N1L [7]): 12.4 µM

COc1ccc(C(C)c2cc(OC)c(OC)c(OC)c2)cc1 (stereo not given)
selectivity ratio [10]: 50
selectivity ratio [11]: 50
Activity [12]: Non-toxic
IC50 (N1L [3]): 5.6 µM
IC50 (N1L [5]): 5.6 µM
Activity (HT-1080): Non-toxic
IC50 (N1L [7]): 6.6 µM

COc1ccc(/C(=N/c2ccc(C)cc2)c2ccccc2)cc1
IC50 (N1L [3]): 1.7 µM
IC50 (N1L [7]): 1.7 µM

COc1cc(-c2ccc3cc(OC)c(OC)c(OC)c3c2)cc(OC)c1OC
Activity [12]: Non-toxic
Activity (N1L (Vaccinia virus) [17]): Active
EC50 (Vaccinia virus [13]): 16.9 µM
IC50 [2]: 1.7 µM
IC50 (N1L [3]): 0.9 µM
Tm (N1L (Vaccinia virus) [4]): 56.3 °C
IC50 (N1L [5]): 0.9 µM
EC50 (Vaccinia virus [14]): 13.2 µM
Activity (N1L (Vaccinia virus) [6]): inactive
Activity (HT-1080): Non-toxic
IC50 (N1L [7]): 1.6 µM

— ChEMBL document CHEMBL1157820, “Vaccinia virus virulence factor N1L is a novel promising target for antiviral therapeutic intervention” (J Med Chem, 2010)
